Columns and labels:
MS2 coat protein [1] = assay: apparent Kd, MS2 coat protein; higher = weaker binding; RNA-MaP array; tryptophan 2.4 mM where present
Outline: (§1)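 Green signal from SNAP-549-labelled MS2 coat protein was normalised to red-channel RNA signal and to the median Fmax of control clusters. The protein was titrated from 0.7 or 1.5 nM, doubling to 3 µM, without and then with constant ligand, over designs transcribed by stalled E. coli RNA polymerase on Illumina sequencing-chip clusters, in 100 mM Tris-HCl pH 7.5, 80 mM KCl, 4 mM MgCl2, BSA, DTT, yeast tRNA and Tween-20. The apparent Kd is the median of filtered per-cluster binding-curve fits.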

MS2 coat protein [2] = assay: apparent Kd, MS2 coat protein; higher = weaker binding; RNA-MaP array; theophylline 2 mM where present
Outline: as §1

[3] = designed as: OFF switch for tryptophan, no ligand
[4] = ligand present: tryptophan, designed as: OFF switch for tryptophan
[5] = designed as: ON switch for tryptophan, no ligand
[6] = ligand present: tryptophan, designed as: ON switch for tryptophan
[7] = designed as: ON switch for theophylline, no ligand
[8] = ligand present: theophylline, designed as: ON switch for theophylline
[9] = designed as: OFF switch for theophylline, no ligand
[10] = ligand present: theophylline, designed as: OFF switch for theophylline

Sequence | apparent Kd (MS2 coat protein [1]; [3]) [nM] | apparent Kd (MS2 coat protein [1]; [4]) [nM] | apparent Kd (MS2 coat protein [1]; [5]) [nM] | apparent Kd (MS2 coat protein [1]; [6]) [nM] | also measured
UGUAUUGGAAACAGUACUAGUGAUCCGGUCCGAGGACCGGUACGGCCGCCACUCGAUAUAAAUAAACAUGAGGAUCACCCAUGUA | 14.9 | 29.8 | – | – | –
ACAUGAGGAUCACCCAUGUUUGAUGUUCCUCGAGGACCGGUACGGCCGCCACUCGAACGAGUGGCGCGCGAGUGCGCACUCGCGC | – | – | 12.2 | 12.5 | –
GAUACUAUGAAAGUAGUAUCUACGUGUUGACGAGGACCGGUACGGCCGCCACUCGACAUGAGGAUCACCCAUGUAUAGAAUAUGU | – | – | 20.6 | 14.8 | –
UUCUUUAAGUCGGCCGCCACUGAAACAUGAGGAUCACCCAUGUAAAUUUGGGAGUAGGUAUAUUACAGGACCGGGACUAUAGUAA | 29.9 | 54.8 | – | – | –
UCGGACAUGAGGAUCACCCAUGUAAAUCCUCGAGGACCGGUACGGCCGCCACUCGAACGAGUGGCACGCGAGUGCGCACUCGCGU | – | – | 30.9 | 27.7 | –
GUCUUGGGAUCGGCCGCCACUACAUGAGGAUCACCCAUGUGGACAAAUAGGGUUUUUAAGCUCGGUAGGACCGGGAUUCGGACAU | 12.9 | 56.9 | – | – | –
GCGACCCUGAGAUCCUGCGUAACGUGAACACGAGGACCGGUACGGCCGCCACUCGAGAGAACAUGAGGAUCACCCAUGUCUGAGC | 20.4 | 22.2 | – | – | –
GGUAUGUAUUCGGAAACGAAUGCAUACCAACGAGGACCGGUACGGCCGCCACUCGGCCGUGAUCAACAUGAGGAUCACCCAUGUA | 15.8 | 26.8 | – | – | –
UAUUAUCAGUCGGCCGCCACUGACACAUGAGGAUCACCCAUGUAAUUUGGGUUAUAUAUAAAUUACAGGACCGGGACAAAUGCUA | 341 | 280 | – | – | –
AUUCAUGGAAACAUGACAUACAUUACCGGUCGAGGACCGGUACGGCCGCCACUCGGUUGGUGGCACAUGAGGAUCACCCAUGUUA | – | – | 26.8 | 26.7 | –
CCUAUGCAGUCGGCCGCCACUGAUAAAGUUAUCUUUACCUCAGAAACAUGAGGAUCACCCAUGUACAGGACCGGGACUGUAUAGG | 12.7 | 19.8 | – | – | –
UAAUAAGUACCGGUUCUCAGAUCCUCAUGUCGAGGACCGGUACGGCCGCCACUCGAAACAUGAGGAUCACCCAUGUAAUAAUAAU | 36.2 | 31.7 | – | – | –
AACAUGAGGAUCACCCAUGUCCUCAUGAUUCGAGGACCGGUACGGCCGCCACUCGGUCCUCGCGAGGAGGAGUCAAAGACUCCAA | – | – | 178 | 393 | –
AUGACUCACAAAGAAGAUAAAAUGGGUGAACGAGGACCGGUACGGCCGCCACUCGGACAUGAGGAUCACCCAUGUCCAUGUGCAA | 22.1 | 28.8 | – | – | –
GGAUGGAACUCGGCCGCCACUGGUGAUCCUAAUGUACAUGAGGAUCACCCAUGUACAUGAGAAGAUAGGACCGGGAGAUAACAUG | – | – | 27.7 | 19.8 | –
GGUUACUCUACGGCCGCCACUGUAAUGUAAAGAUUCCUGUACAUGACAUGAGGAUCACCCAUGUGCAGGACCGGGUAGUGUAACC | – | – | 194 | 52.6 | –
CGCGGUUGAGAUGGGCCUUUGAUAAGUCUGCGAGGACCGGUACGGCCGCCACUCGAGGACAUGAGGAUCACCCAUGUACUUCGCG | 47.3 | 17.8 | – | – | –
CCUAUGCAGUCGGCCGCCACUGAACAUGAGGAUCACCCAUGUAUAUAAAGAUCCUGAUAUAAUAACAGGACCGGGACUGUAUAGG | 59.7 | 157 | – | – | –
UUGCCCAGUACGGCCGCCACUGUGUGCAGGGAACCCAGGUCCACAUGAGGAUCACCCAUGUACAGCAGGACCGGGUACUUGCAAU | 9.03 | 11.7 | – | – | –
GGGAGGGAGGCGGCCGCCACUGAUUUUCAUAUAUAUAUAACAUGAGGAUCACCCAUGUAGAUAUACAGGACCGGGCCUUUUUUUU | – | – | 20.4 | 19.5 | –
CUAUAAAUAGCGGCCGCCACUUACUCAUGAGGUAACAACAUGAGGAUCACCCAUGUUUGAGGAUCAAGGACCGGGCUAUUUAUAG | – | – | 29.8 | 17.6 | –
AAAUGUACGUCGGCCGCCACUGCGCUGAAGACAGUCACAUGAGGAUCACCCAUGUACGACAAGGGUAGGACCGGGAUGUGAGGGU | – | – | 91.4 | 44.7 | –
AAUAAUAUCCUCAUGUGAGUCGUACCAUAACGAGGACCGGUACGGCCGCCACUCGAACAUGAGGAUCACCCAUGUAGGUAUGAUA | – | – | 85.9 | 200 | –
AUGGAGACCUCGGCCGCCACUCUCCAUGAGGAUCUCCCAUGUAACAUGAGGAUCACCCAUGUGCUGAGGACCGGGAGGUCCUGAA | – | – | 10.6 | 12 | –
CCAUUGAUGACGGCCGCCACUGUCUACAUGAGGAUCACCCAUGUAUAGCAGGGUGGACCUAUGGACAGGACCGGGUCACUUGUCC | 11 | 12.3 | – | – | –
ACCGCGGUAUCGGCCGCCACUUGUGGGUUAAAUCUGGUACAUGAGGAUCACCCAUGUGUCUCCUCGAGGACCGGGAUAGCGUGAC | – | – | 158 | 23.9 | –

Sequence | apparent Kd (MS2 coat protein [1]; [3]) [nM] | apparent Kd (MS2 coat protein [1]; [4]) [nM] | apparent Kd (MS2 coat protein [1]; [5]) [nM] | apparent Kd (MS2 coat protein [1]; [6]) [nM] | also measured
GACCCAUGAGUUGUAAAAGCUCAUGGGUCGCGAGGACCGGUACGGCCGCCACUCGGCUGUACAUGAGGAUCACCCAUGUCAGGGU | – | – | 134 | 761 | –
AAUCAUGAAAACAUGACAUGAGGAUCACUCCGAGGACCGGUACGGCCGCCACUCGCGAGGAGGCGGACAUGAGGAUCACCCAUGU | – | – | 254 | 66.3 | –
ACACAUGAGGAUCACCCAUGUUGAGGAACACGAGGACCGGUACGGCCGCCACUCGACACAUGAGGAUCACCCAUGUGAUCACCCA | – | – | 141 | 169 | –
AUGCAUAGCACGGCCGCCACUCCAUGUAAACAUGAGGAUCACCCAUGUAAUUUGGAUGUUUUAUAGAGGACCGGGUGAAAUGCAA | 8.88 | 15.1 | – | – | –
GGUUACUCUACGGCCGCCACUGAACAUGAGGAUCACCCAUGUAAUGUUCAGACGUCUUUAGACGACAGGACCGGGUAGUGUAACC | – | – | 178 | 151 | –
UUACAUGAGGAUCACCCAUGUUUACUAUGUCGAGGACCGGUACGGCCGCCACUCGUAUUUGAUGAUUUAGGUGCCACAAGUUAUU | 21.2 | 20.5 | – | – | –
AAUAAACAUGAGGAUCACCCAUGUUGUUGACGAGGACCGGUACGGCCGCCACUCGACAUGAGGAUCACCCAUGUUGUCACAUGAG | – | – | 180 | 151 | –
UGUCGGCGUAAGUUGGCAUGUCUUGCUGGUCGAGGACCGGUACGGCCGCCACUCGAUCCUUCGCACAUGAGGAUCACCCAUGUUG | – | – | 18.3 | 17.1 | –
UUAUGCAGGUCGGCCGCCACUACACACAUGAGGAUCACCCAUGUAGUUACUGGGUGAAGUGGCAGUAGGACCGGGACCUGCAUAU | – | – | 371 | 227 | –
AGAAUAUAGUCGGCCGCCACUCUACAAACAUGAGGAUCACCCAUGUUCACAUAGUGGAAACACAUGAGGACCGGGACAUAGGCAU | – | – | 15.6 | 14.2 | –
UAACAUGAGGAUCACCCAUGUAUACUAAGUCGAGGACCGGUACGGCCGCCACUCGAACUUCAAGAAUAGGCGGUAAAUGUAAGUA | 11.5 | 13.3 | – | – | –
AAUGUAUGCCACAUGAGGAUCACCCAUGUGCGAGGACCGGUACGGCCGCCACUCGGUCGGUGGUUAAUGAAGAUAUACAAUAAUG | 11.5 | 15.5 | – | – | –
GAACAUGAGGAUCACCCAUGUAAAACAGAUACCAGUGAUAUAAUACACCCUUGGCAGCUGUAGCUGAAUAAUAAUUCCCUCAAGC | – | – | – | – | apparent Kd (MS2 coat protein [2]; [7]): 15.5 nM; apparent Kd (MS2 coat protein [2]; [8]): 18.4 nM
UGGGUACCGACGGCCGCCACUGACUAUAGACAUGAGGAUCACCCAUGUAGAGAUCCUAGACUACCCAGGACCGGGUCUGGUGCUA | 124 | 220 | – | – | –
AUGGAGACCUCGGCCGCCACUCUCCAUGAGGAUCUCCCAUGUAACAUGAGGAUCACCCAUGUACUGAGGACCGGGAGGUCCUUGA | – | – | 9.9 | 10.8 | –
UGAUACCAGUCGGCCGCCACUACAUGAGGAUCACCCAUGUAUGGGUCAAUGCUAGAUACUAGCAGUAGGACCGGGACUGGUAUCU | 11.4 | 36.1 | – | – | –
AUCUCAUAGAGUGAUACCAGACUACAUGAGGAUCACCCAUGUUACAUUUAAAUAUCAUUUGUCCCUUGGCAGCACAUUAAGUACA | – | – | – | – | apparent Kd (MS2 coat protein [2]; [9]): 24.3 nM; apparent Kd (MS2 coat protein [2]; [10]): 15.2 nM
AGCGACAUGCGUGAUACCAGCUACAUGAGGAUCACCCAUGUCAGCAGGAAACUGCUGUGUAGCCCUUGGCAGCACAGUGCAUGUC | – | – | – | – | apparent Kd (MS2 coat protein [2]; [9]): 12.7 nM; apparent Kd (MS2 coat protein [2]; [10]): 24.7 nM
GAUAUGGAAACAUGUCAGAUCCUUACCGGUCGAGGACCGGUACGGCCGCCACUCGAAAACGAGGAACAUGAGGAUCACCCAUGUA | 49.7 | 87.5 | – | – | –
CUAUAUGGAAACAUAUAGAAGCGAAAGCAACGAGGACCGGUACGGCCGCCACUCGAAGAGUGGUGGACAUGAGGAUCACCCAUGU | – | – | 63.3 | 52.8 | –
ACAAGUCCUCAUGAUACCAGCGAUGAGACAUAGUCUCAACAUGAGGAUCACCCAUGUAUUCGCCCUUGGCAGCAUACGGUUUUUG | – | – | – | – | apparent Kd (MS2 coat protein [2]; [7]): 301 nM; apparent Kd (MS2 coat protein [2]; [8]): 28.5 nM
UGUAUGUGAUUUGAUACCAGACCAACUGGUAAAACAUGAGGAUCACCCAUGUAAACUUGGGUCCCUUGGCAGCAAAUCGCAUACU | – | – | – | – | apparent Kd (MS2 coat protein [2]; [7]): 80.5 nM; apparent Kd (MS2 coat protein [2]; [8]): 10.9 nM
CAAUAAGUACCGGUCCUCAGAUCCUCAUGACGAGGACCGGUACGGCCGCCACUCGAAACAUGAGGAUCACCCAUGUAAUAAUAAC | 40.9 | 30.5 | – | – | –
UGACAUUGCUCAGAUACCAGACAUGAGGAUCACCCAUGUACCAAGAGUACAAAUUAAAAUGUCCCUUGGCAGCUGAGCAAUGUCU | – | – | – | – | apparent Kd (MS2 coat protein [2]; [9]): 19.6 nM; apparent Kd (MS2 coat protein [2]; [10]): 483 nM
CAAUAAGUAACUGAUACCAGUGUACUGACAUGAGGAUCACCCAUGUUGGGUUUUGUUGUACACCCUUGGCAGCAGAAUCUUAUUG | – | – | – | – | apparent Kd (MS2 coat protein [2]; [9]): 60.3 nM; apparent Kd (MS2 coat protein [2]; [10]): 80.7 nM

Source: the EternaBench riboswitch data
